Experimental data from different studies.
Compare with care: the assays were run in different laboratories. In brackets after ≈: the same amount, converted by molar mass.

| SMILES | organism | assay | system | conditions | endpoint | value |
| --- | --- | --- | --- | --- | --- | --- |
| CC[C@H]1OC(=O)[C@H](C)[C@@H](O[C@H]2C[C@@](C)(OC)[C@@H](O)[C@H](C)O2)[C@H](C)[C@@H](O[C@@H]2O[C@H](C)C[C@H](N(C)C)[C@H]2O)[C@](C)(OC)C[C@@H](C)C(=O)[C@H](C)[C@@H](O)[C@]1(C)O | Helicobacter pylori | microbial growth, broth dilution | – | 62.5 µg/mL | inhibition | 100% |
| O=C(O)c1cn(C2CC2)c2cc(N3CCNCC3)c(F)cc2c1=O | Salmonella enterica | microbial growth | ENTERITIDIS | 20 h, pH 7.2 | MIC | 0.0156 µg/mL (≈ 0.0471 µM) |
| O=C1NC(=S)N/C1=C\c1c2ccccc2c(-c2ccc(N(c3ccccc3)c3ccccc3)cc2)c2ccccc12 | Bacillus cereus | microbial growth, broth dilution | ATCC10876 | – | MIC | > 1000 µg/mL |
| O=C(N/N=C/c1ccc([N+](=O)[O-])o1)c1ccc(O)cc1 | Salmonella enterica | microbial growth | ATCC13311 TYPHIMURIUM | – | MIC90 | 0.98 µg/mL (≈ 3.56 µM) |
| O=C1NC(=S)N/C1=C\c1ccc(-c2ccc(N(c3ccccc3)c3ccccc3)cc2)c2ccccc12 | Bacillus cereus | microbial killing, broth dilution | ATCC10876 | – | MBC | > 1000 µg/mL |
| CO[C@H]1O[C@H](COC(c2ccccc2)(c2ccccc2)c2ccccc2)[C@@H](OC(=O)c2ccc(C(C)(C)C)cc2)[C@H](OC(=O)c2ccc(C(C)(C)C)cc2)[C@H]1OC(=O)c1ccc(C(C)(C)C)cc1 | Bacillus cereus | microbial killing, broth dilution | – | – | MBC | 8 µg/mL (≈ 8.72 µM) |
| O=C1NC(=S)S/C1=C\c1ccc(-c2ccc(N(c3ccccc3)c3ccccc3)cc2)c2ccccc12 | Bacillus cereus | microbial killing, broth dilution | ATCC10876 | – | MBC | > 1000 µg/mL |
| COC(=O)c1ccc(O)cc1 | Helicobacter pylori | microbial growth, broth dilution | – | 125 µg/mL | inhibition | 100% |
| CO/N=C(\C(=O)N[C@@H]1C(=O)N2C(C(=O)O)=C(CSc3nc(=O)c(=O)[nH]n3C)CS[C@H]12)c1csc(N)n1 | Salmonella enterica | microbial growth | – | 20 h, pH 7 | MIC | 0.0625 µg/mL (≈ 0.113 µM) |
| CC1(C)S[C@@H]2[C@H](NC(=O)[C@H](N)c3ccccc3)C(=O)N2[C@H]1C(=O)O | Salmonella enterica | microbial growth, agar dilution | ENTERITIDIS | 26.93 µM | inhibition | 100% |
| COc1cc(-c2cc(=O)c3c(O)cc(O)cc3o2)ccc1O | Helicobacter pylori | microbial growth, broth dilution | – | 62.5 µg/mL | inhibition | 100% |
| O=C(N[C@H](CO)[C@H](O)c1ccc([N+](=O)[O-])cc1)C(Cl)Cl | Salmonella enterica | microbial growth | ATCC13311 TYPHIMURIUM | – | MIC90 | 0.98 µg/mL (≈ 3.03 µM) |
| CC1(C)S[C@@H]2[C@H](NC(=O)[C@H](N)c3ccccc3)C(=O)N2[C@H]1C(=O)O | Salmonella enterica | microbial growth | ENTERITIDIS | 20 h, pH 5.5 | MIC | 1 µg/mL (≈ 2.86 µM) |
| O=C(O)c1ccc(O)cc1 | Helicobacter pylori | microbial growth, broth dilution | – | 31.25 µg/mL | inhibition | 100% |
| COc1cc(Cc2cnc(N)nc2N)cc(OC)c1OC | Salmonella enterica | microbial growth | F98, TYPHIMURIUM | 20 h, pH 7.2 | MIC | 0.25 µg/mL (≈ 0.861 µM) |
| O=c1cc(-c2ccc(O)c(O)c2)oc2cc(O)cc(O)c12 | Helicobacter pylori | microbial growth, broth dilution | – | 0.98 µg/mL | inhibition | 73.2% |
| CN[C@H](CC(C)C)C(=O)N[C@H]1C(=O)N[C@@H](CC(N)=O)C(=O)N[C@H]2C(=O)N[C@H]3C(=O)N[C@H](C(=O)N[C@H](C(=O)O)c4cc(O)cc(O)c4-c4cc3ccc4O)[C@H](O)c3ccc(c(Cl)c3)Oc3cc2cc(c3O[C@@H]2O[C@H](CO)[C@@H](O)[C@H](O)[C@H]2O[C@H]2C[C@](C)(N)[C@H](O)[C@H](C)O2)Oc2ccc(cc2Cl)[C@H]1O | Bacillus cereus | microbial growth, broth dilution | ATCC10876 | – | MIC | 0.98 µg/mL (≈ 0.676 µM) |
| Cc1cc(NS(=O)(=O)c2ccc(N)cc2)no1 | Salmonella enterica | microbial growth | F98, TYPHIMURIUM | 20 h, pH 7.2 | MIC | 64 µg/mL (≈ 253 µM) |
| O=C1NC(=S)N/C1=C\c1ccc(-c2ccc(N(c3ccccc3)c3ccccc3)cc2)cc1 | Bacillus cereus | microbial killing, broth dilution | ATCC10876 | – | MBC | > 1000 µg/mL |
| CO/N=C(\C(=O)N[C@@H]1C(=O)N2C(C(=O)O)=C(CSC(=O)c3ccco3)CS[C@H]12)c1csc(N)n1 | Salmonella enterica | microbial growth | TYPHIMURIUM | 20 h, pH 7.2 | MIC | 1 µg/mL (≈ 1.91 µM) |
| O=c1cc(-c2ccc(O)cc2)oc2cc(O)cc(O)c12 | Helicobacter pylori | microbial growth, broth dilution | – | 0.98 µg/mL | inhibition | 82.6% |
| O=C(O)CN1C(=O)/C(=C/c2ccc(-c3ccc(N(c4ccccc4)c4ccccc4)cc3)c3ccccc23)NC1=S | Bacillus cereus | microbial killing, broth dilution | ATCC10876 | – | MBC | > 1000 µg/mL |
| CN(C)[C@@H]1C(O)=C(C(N)=O)C(=O)[C@@]2(O)C(O)=C3C(=O)c4c(O)cccc4[C@@](C)(O)[C@H]3C[C@@H]12 | Salmonella enterica | microbial growth | F98, TYPHIMURIUM | 20 h, pH 7 | MIC | 1 µg/mL (≈ 2.25 µM) |
| O=C(O)CN1C(=O)/C(=C/c2ccc(-c3ccc(N(c4ccccc4)c4ccccc4)cc3)cc2)SC1=S | Bacillus cereus | microbial killing, broth dilution | ATCC10876 | – | MBC | 31.3 µg/mL (≈ 59.9 µM) |
| [H]/N=C(/N)N[C@H]1[C@H](O)[C@@H](O)[C@H](O[C@@H]2O[C@@H](C)[C@](O)(C=O)[C@H]2O[C@@H]2O[C@@H](CO)[C@H](O)[C@@H](O)[C@@H]2NC)[C@@H](N/C(N)=N\[H])[C@@H]1O | Salmonella enterica | microbial growth | – | 20 h, pH 7 | MIC | 64 µg/mL (≈ 110 µM) |
